Source: paper PMC12521504 (Communications Biology, 2025)
Like-named read-outs stand apart in the source and are kept apart here.

Legend:
male ICR-CD1 mice [1] = assay: Tail-flick assay; format: in vivo, mouse; details: for %MPE (group mean): 15 min
In short: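 Radiant-heat tail-flick in 8-week male ICR-CD1 mice (n = 6–15/group). Beam was calibrated to a 2–4 s baseline, tail tip placed 20–30 mm from the source, cut-off 10 s. Compound was given i.c.v. under isoflurane at 100 µg/mouse (also 75 µg/mouse), alone or with MERF (50 µg/mouse). […] Results are %MPE relative to pre-treatment baseline.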

male ICR-CD1 mice [2] = assay: Hot plate assay; format: in vivo, mouse; details: 15 min
In short: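 Male ICR-CD1 mice, 8 weeks old (n = 6–15/group), received compound i.c.v. (10 µl, 100 µg/mouse) under isoflurane, alone or with MERF (50 µg/mouse). Mice were placed on a glass platform preheated to 55 °C. Latency to shake, lick or lift the hind paw, or to jump, was timed at set points, with a 60 s cut-off. Results are %MPE = (Test−Baseline)/(60−Baseline) × 100.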

male ICR-CD1 mice [3] = assay: Acetic acid induced writhing test; format: in vivo, mouse; details: for effect of naloxone on analgesia of systemic (i.p.) compound: naloxone 5 mg/kg s.c.
male ICR-CD1 mice [4] = assay: Formalin induced paw licking/lifting test; format: in vivo, mouse; details: 2% formalin
mouse ACE (mACE) [5] = molecular target: T1, mouse ACE (mACE) (Mus musculus, UniProt P09470); assay: Fluorescence-based ACE enzymatic assay with Mca-[…]; format: biochemical
T1 sequence (P09470 35-1312): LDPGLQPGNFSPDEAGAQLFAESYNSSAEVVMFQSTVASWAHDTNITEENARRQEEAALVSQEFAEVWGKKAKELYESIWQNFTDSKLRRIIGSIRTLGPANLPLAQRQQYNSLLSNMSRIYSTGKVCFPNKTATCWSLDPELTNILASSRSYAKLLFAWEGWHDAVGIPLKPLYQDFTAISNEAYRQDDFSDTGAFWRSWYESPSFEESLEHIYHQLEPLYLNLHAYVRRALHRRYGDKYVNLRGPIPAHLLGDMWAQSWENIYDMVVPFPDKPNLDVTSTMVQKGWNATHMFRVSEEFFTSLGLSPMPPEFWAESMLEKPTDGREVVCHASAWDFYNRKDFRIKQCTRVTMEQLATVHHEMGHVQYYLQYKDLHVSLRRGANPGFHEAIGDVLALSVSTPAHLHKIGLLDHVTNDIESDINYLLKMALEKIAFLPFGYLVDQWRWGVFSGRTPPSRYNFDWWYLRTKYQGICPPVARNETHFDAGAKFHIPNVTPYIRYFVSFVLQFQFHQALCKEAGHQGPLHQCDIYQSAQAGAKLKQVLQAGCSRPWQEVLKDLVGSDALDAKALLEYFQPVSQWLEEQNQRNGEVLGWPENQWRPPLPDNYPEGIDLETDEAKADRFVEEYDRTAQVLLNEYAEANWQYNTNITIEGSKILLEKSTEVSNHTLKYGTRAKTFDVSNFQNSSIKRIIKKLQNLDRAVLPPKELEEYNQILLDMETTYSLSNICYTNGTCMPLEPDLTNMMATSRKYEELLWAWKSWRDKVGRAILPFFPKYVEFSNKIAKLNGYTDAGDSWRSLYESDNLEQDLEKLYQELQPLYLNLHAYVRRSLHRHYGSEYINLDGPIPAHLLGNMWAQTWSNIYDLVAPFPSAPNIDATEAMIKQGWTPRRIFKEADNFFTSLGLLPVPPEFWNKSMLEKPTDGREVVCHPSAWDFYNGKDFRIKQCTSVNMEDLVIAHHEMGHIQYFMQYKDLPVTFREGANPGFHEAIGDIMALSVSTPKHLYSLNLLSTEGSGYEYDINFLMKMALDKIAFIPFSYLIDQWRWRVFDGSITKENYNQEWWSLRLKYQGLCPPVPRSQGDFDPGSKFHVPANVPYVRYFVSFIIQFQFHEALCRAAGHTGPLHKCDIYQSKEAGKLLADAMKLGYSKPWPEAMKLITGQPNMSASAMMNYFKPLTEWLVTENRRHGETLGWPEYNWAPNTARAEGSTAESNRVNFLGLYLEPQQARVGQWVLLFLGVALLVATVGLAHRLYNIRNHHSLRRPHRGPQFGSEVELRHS

mouse ACE (mACE) [6] = molecular target: T1, mouse ACE (mACE); assay: Secondary LC-MS/MS ACE inhibition assay; format: biochemical
[7] = tested on: extracellular MERF, Met-enkephalin and Leu-enkephalin levels; format: cell-based, mouse; details: thiorphan 10 μM, raloxifene 500 μM
N-domain of mACE = molecular target: T2, N-domain of mACE (Mus musculus, UniProt P09470); assay: ACE N-domain specific enzymatic assay with Abz-SDK; format: biochemical
T2 sequence (P09470 35-1312): T1 sequence (P09470 35-1312)

C-domain of mACE = molecular target: T3, C-domain of mACE (Mus musculus, UniProt P09470); assay: ACE C-domain specific enzymatic assay with Abz-LFK; format: biochemical
T3 sequence (P09470 35-1312): T1 sequence (P09470 35-1312)

[8] = compound 100 μg/mouse + MERF 50 μg/mouse i.c.v.
[9] = compound 100 μg/mouse i.c.v. alone
[10] = compound 100 μg/mouse + MERF i.c.v.
[11] = 100 µg/animal i.c.v., 1% acetic acid i.p., 30 min
[12] = 100 µg/animal i.c.v. + naloxone 5 mg/kg s.c.
[13] = 100 µg/animal i.c.v., late phase

With `C[C@H](CS)C(=O)N1CCC[C@H]1C(=O)O` [Captopril, captopril] the “%MPE (group mean)” value (male ICR-CD1 mice [1]; [8]) was 68.31%, the “%MPE (group mean)” value (male ICR-CD1 mice [1]; [9]) was 21.68% and the “%MPE (group mean)” value (male ICR-CD1 mice [2]; [10]) was 51.30%. The “%MPE (group mean)” value (male ICR-CD1 mice [2]; [9]) was 10.32%, the “writhings (group mean)” value (male ICR-CD1 mice [3]; [11]) was 48 and the “writhings (group mean)” value (male ICR-CD1 mice [3]; 50 mg/kg i.p., 1% acetic acid) was 57.66. The “effect of naloxone on analgesia of systemic (i.p.) compound” value (male ICR-CD1 mice [3]) was “reversed by systemic naloxone”, the “paw licking/lifting duration, Phase I” value (male ICR-CD1 mice [4]; [12]) was 73.5 s and the “paw licking/lifting duration, Phase II” value (male ICR-CD1 mice [4]; [12]) was 16.25 s. The “paw licking/lifting duration, Phase I” value (male ICR-CD1 mice [4]; 100 µg/animal i.c.v., 0–5 min) was 16.5 s and the “paw licking/lifting duration, Phase II” value (male ICR-CD1 mice [4]; [13]) was 15 s.
In the case of `O=C(O)CNC(=O)C(CS)Cc1ccccc1` (stereo not shown) [Thiorphan, thiorphan], the IC50 (mouse ACE (mACE) [5]) is reported as 2.36 ± 0.42 µM, the IC50 (mouse ACE (mACE) [6]) is reported as 3.51 ± 0.37 µM and the “effect on Met- and Leu-enkephalin levels” value [7] is reported as “affected the levels of Met- and Leu-enkephalins”. The “%MPE (group mean)” value (male ICR-CD1 mice [1]; [8]) was 40.32%, the “%MPE (group mean)” value (male ICR-CD1 mice [1]; [9]) was 22.45% and the “%MPE (group mean)” value (male ICR-CD1 mice [2]; [10]) was 36.48%. For the same compound, the “%MPE (group mean)” value (male ICR-CD1 mice [2]; [9]) was 13.83%, the IC50 (N-domain of mACE) was 1.3 ± 0.08 µM and the Ki (N-domain of mACE) was 0.71 ± 0.045 µM. The IC50 (C-domain of mACE) was 0.77 ± 0.046 µM, the Ki (C-domain of mACE) was 0.17 ± 0.01 µM and the C/N selectivity factor (C-domain of mACE; N-domain versus C-domain) was 4.2.
`Cl.O=C(O)C1CCCN(CCC=C(c2ccccc2)c2ccccc2)C1` (stereo not shown) [SKF 89976A hydrochloride] was tested, and the “confirmation of HTS findings in dose-response studies” value (mouse ACE (mACE) [5]) was “did not confirm the HTS findings”.
In the case of `C=CCN1CC[C@]23c4c5ccc(O)c4O[C@H]2C(=O)CC[C@@]3(O)[C@H]1C5` [Naloxone, naloxone], the “analgesia of naloxone itself” value (male ICR-CD1 mice [1]; 5 mg/kg s.c.) is reported as “unable to induce analgesia”.
For Met-enkephalin-Arg-Phe [MERF], the “%MPE (group mean)” value (male ICR-CD1 mice [1]; MERF 50 μg/mouse i.c.v. alone) was 6.27%.
In the case of `O=C(O)c1nn(Cc2ccc(Cl)cc2Cl)c2ccccc12` [Lonidamine, lonidamine], the “confirmation of HTS findings in dose-response studies” value (mouse ACE (mACE) [5]) is reported as “did not confirm the HTS findings”.
For `O=C(c1ccc(OCCN2CCCCC2)cc1)c1c(-c2ccc(O)cc2)sc2cc(O)ccc12` [Raloxifene, raloxifene], the IC50 (mouse ACE (mACE) [5]) was 102 ± 13.2 µM, the “%MPE (group mean)” value (male ICR-CD1 mice [1]; [8]) was 34.28% and the “%MPE (group mean)” value (male ICR-CD1 mice [1]; [9]) was 13.33%. The “%MPE (group mean)” value (male ICR-CD1 mice [2]; [10]) was 25.89%, the “%MPE (group mean)” value (male ICR-CD1 mice [2]; [9]) was 5.52% and the “writhings (group mean)” value (male ICR-CD1 mice [3]; 100 µg/animal i.c.v. + naloxone 5 mg/kg s.c., 1% acetic acid) was 78.75. For the same compound, the “writhings (group mean)” value (male ICR-CD1 mice [3]; [11]) was 51.8, the “effect of naloxone on analgesia of systemic (i.p.) compound” value (male ICR-CD1 mice [3]) was “naloxone failed to reverse the analgesic effect” and the “paw licking/lifting duration, Phase I” value (male ICR-CD1 mice [4]; [12]) was 69.75 s. The “paw licking/lifting duration, Phase II” value (male ICR-CD1 mice [4]; [12]) was 9.25 s, the “paw licking/lifting duration, Phase I” value (male ICR-CD1 mice [4]; 100 µg/animal i.c.v., 0–5 min) was 10 s and the “paw licking/lifting duration, Phase II” value (male ICR-CD1 mice [4]; [13]) was 2 s. For the same compound, the Ki (N-domain of mACE) was 180 µM, the IC50 (N-domain of mACE; read-out: IC50 N-domain, 40 µM Abz-SDK(Dnp)P-OH, 35 nM mACE) was 320 µM and the IC50 (C-domain of mACE) was 140 µM. The Ki (C-domain of mACE) was 30 µM.
